The source made the active and inactive calls. The rule behind the calls is not given here.
Tests used:
[1] = Cytotoxicity against rat microglia cells at 5 to 10 uM after 16 hrs by MTT assay; type: cell-based
Procedure, shortened: (§1)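 Primary neonatal rat cortical astrocytes or microglia, after 1 week in culture, exposed to compound for 16 h. MTT at 0.5 mg/mL for 4 h, then solubilized in 10% SDS/0.01 M HCl for 12 h in the dark. Absorbance read at 595 nm. Six replications in three experiments.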

[2] = molecular target: T1, cGMP-inhibited 3',5'-cyclic phosphodiesterase 3A (Homo sapiens, UniProt Q14432); assay: Inhibition of human recombinant PDE3A-mediated [3H]cAMP hydrolysis at 10 uM after 20 mins by scintillation proximity assay
T1 sequence (Q14432 whole entry): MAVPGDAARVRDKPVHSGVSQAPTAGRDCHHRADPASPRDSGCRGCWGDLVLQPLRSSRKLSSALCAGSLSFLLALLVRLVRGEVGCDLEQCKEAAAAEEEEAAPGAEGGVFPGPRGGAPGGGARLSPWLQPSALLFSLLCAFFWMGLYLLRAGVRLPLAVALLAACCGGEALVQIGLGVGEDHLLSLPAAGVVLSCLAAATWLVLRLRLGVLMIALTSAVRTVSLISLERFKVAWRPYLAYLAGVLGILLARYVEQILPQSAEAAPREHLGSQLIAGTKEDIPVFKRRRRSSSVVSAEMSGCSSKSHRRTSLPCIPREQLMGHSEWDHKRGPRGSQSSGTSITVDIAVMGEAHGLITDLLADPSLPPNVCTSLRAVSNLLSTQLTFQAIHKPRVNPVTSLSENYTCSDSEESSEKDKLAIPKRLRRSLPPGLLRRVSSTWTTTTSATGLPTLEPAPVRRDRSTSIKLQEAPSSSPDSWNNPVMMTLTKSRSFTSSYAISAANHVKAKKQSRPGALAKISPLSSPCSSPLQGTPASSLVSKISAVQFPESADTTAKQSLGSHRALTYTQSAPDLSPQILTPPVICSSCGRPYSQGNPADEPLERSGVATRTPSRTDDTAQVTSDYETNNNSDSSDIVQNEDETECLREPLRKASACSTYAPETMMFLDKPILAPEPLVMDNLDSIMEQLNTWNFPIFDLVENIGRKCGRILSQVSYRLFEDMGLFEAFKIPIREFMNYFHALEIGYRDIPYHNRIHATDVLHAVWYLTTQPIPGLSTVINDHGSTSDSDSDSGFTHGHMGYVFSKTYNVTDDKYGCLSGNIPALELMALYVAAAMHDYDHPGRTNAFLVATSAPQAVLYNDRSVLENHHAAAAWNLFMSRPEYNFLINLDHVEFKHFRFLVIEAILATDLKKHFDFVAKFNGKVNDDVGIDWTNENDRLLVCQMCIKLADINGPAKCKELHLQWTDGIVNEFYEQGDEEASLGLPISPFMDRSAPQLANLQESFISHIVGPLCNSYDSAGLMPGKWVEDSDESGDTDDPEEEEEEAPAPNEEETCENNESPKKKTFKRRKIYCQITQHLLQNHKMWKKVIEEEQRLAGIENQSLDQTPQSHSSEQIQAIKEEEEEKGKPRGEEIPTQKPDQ
Procedure, shortened: (§2)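 Scintillation proximity assay with human recombinant full-length enzyme: PDE7A1 or PDE3A at 0.02 unit, or PDE7B at 0.5 unit. Enzyme incubated with 5 nCi [3H]cAMP for 20 min at 30 °C. SPA beads added, shaken 1 h at room temperature, then settled 30 min before counting. Single-point screens at 10 μM run in duplicate. IC50 from a sigmoidal dose−response fit.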

[3] = Cytotoxicity against rat astrocytes at 5 to 10 uM after 16 hrs by MTT assay; type: cell-based; conditions: astrocyte; procedure, shortened: as §1
[4] = molecular target: T2, High affinity 3',5'-cyclic-AMP phosphodiesterase 7A (Homo sapiens, UniProt Q13946); assay: Inhibition of human recombinant PDE7A1-mediated [3H]cAMP hydrolysis at 10 uM after 20 mins by scintillation proximity assay; procedure, shortened: as §2
T2 sequence (Q13946 whole entry): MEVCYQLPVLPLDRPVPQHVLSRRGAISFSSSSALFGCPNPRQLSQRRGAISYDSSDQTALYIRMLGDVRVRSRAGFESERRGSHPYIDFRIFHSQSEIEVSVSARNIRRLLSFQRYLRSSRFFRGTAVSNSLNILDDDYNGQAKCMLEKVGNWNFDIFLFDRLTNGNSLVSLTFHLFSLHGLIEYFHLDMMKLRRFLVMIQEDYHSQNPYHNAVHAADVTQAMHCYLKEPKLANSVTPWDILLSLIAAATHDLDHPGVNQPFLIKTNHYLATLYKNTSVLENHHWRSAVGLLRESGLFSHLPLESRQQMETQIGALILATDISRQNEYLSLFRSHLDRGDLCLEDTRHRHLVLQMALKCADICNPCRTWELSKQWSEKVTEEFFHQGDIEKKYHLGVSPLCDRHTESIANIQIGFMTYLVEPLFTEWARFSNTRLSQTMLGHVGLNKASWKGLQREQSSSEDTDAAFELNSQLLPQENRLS

Astrocyte [5] = assay: Antiinflammatory activity in rat astrocytes assessed as inhibition of LPS-induced nitrite production at 5 to 10 uM incubated for 1 hr prior to LPS-challenge measured after 24 hrs by Griess method; type: functional, cell-based
Procedure, shortened: (§3)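 Glial cells from neonatal rat cerebral cortex; microglia and astrocytes separated by shaking and cultured 1 week. Purity >98% by OX42 and GFAP staining. Microglia kept with 10 ng/mL GM-CSF. Cells given compound for 1 h, then LPS (10 μg/mL) for 24 h. Nitrite in the supernatant measured by Griess reaction at 492/540 nm. Mean ± SD of six replications in three experiments.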

[6] = molecular target: T1, cGMP-inhibited 3',5'-cyclic phosphodiesterase 3A; assay: Inhibition of human recombinant PDE3A-mediated [3H]cAMP hydrolysis after 20 mins by scintillation proximity assay; procedure, shortened: as §2
[7] = molecular target: T2, High affinity 3',5'-cyclic-AMP phosphodiesterase 7A; assay: Inhibition of human recombinant PDE7A1-mediated [3H]cAMP hydrolysis after 20 mins by scintillation proximity assay; procedure, shortened: as §2
Homo sapiens [8] = organism: Homo sapiens; assay: Selectivity index, ratio of IC50 for human recombinant PDE7A1 to IC50 for human recombinant PDE3A
Procedure, shortened: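 Ratio of IC50 values for PDE7A1 and PDE3A, each obtained by scintillation proximity assay with [3H]cAMP for 20 min at 30 °C.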

Microglia [9] = assay: Antiinflammatory activity in rat microglia cells assessed as inhibition of LPS-induced nitrite production at 5 to 10 uM incubated for 1 hr prior to LPS-challenge measured after 24 hrs by Griess method; type: functional, cell-based; procedure, shortened: as §3
Astrocyte [10] = assay: Antiinflammatory activity in rat astrocytes assessed as inhibition of LPS-induced nitrite production at 30 uM incubated for 1 hr prior to LPS-challenge measured after 24 hrs by Griess method; type: functional, cell-based; procedure, shortened: as §3
Microglia [11] = assay: Antiinflammatory activity in rat microglia cells assessed as inhibition of LPS-induced nitrite production at 30 uM incubated for 1 hr prior to LPS-challenge measured after 24 hrs by Griess method; type: functional, cell-based; procedure, shortened: as §3
[12] = molecular target: T2, High affinity 3',5'-cyclic-AMP phosphodiesterase 7A; assay: Inhibition of PDE7A1
Mus musculus [13] = assay: Antiinflammatory activity in C57BL/6J mouse MOG(35 to 55)-induced experimental autoimmune encephalomyelitis model assessed as inhibition of clinical symptoms at 10 mg/kg, ip dosed daily for 16 days starting at day 5 after disease onset measured on day 32 post-immunization; type: functional, organism-based; set-up: dose 10 mg/kg
[14] = molecular target: 3',5'-cyclic-AMP phosphodiesterase 7B (Homo sapiens) (UniProt Q9NP56); assay: Inhibition of human recombinant PDE7B-mediated [3H]cAMP hydrolysis at 10 uM after 20 mins by scintillation proximity assay; procedure, shortened: as §2
3',5'-cyclic-AMP phosphodiesterase 7B (Homo sapiens), sequence (Q9NP56 whole entry): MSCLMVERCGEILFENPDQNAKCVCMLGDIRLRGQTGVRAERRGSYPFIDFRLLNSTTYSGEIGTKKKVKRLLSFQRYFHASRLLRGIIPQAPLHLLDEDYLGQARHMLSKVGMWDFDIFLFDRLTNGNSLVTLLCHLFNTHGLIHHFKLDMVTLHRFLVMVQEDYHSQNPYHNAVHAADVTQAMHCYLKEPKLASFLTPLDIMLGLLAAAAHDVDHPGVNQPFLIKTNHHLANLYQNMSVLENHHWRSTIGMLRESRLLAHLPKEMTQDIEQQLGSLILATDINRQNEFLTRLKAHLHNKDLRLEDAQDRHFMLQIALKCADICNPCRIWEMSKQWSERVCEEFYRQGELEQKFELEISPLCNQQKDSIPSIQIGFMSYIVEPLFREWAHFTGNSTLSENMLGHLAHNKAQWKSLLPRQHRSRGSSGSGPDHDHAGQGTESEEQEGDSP

[15] = molecular target: T3, High affinity 3',5'-cyclic-AMP phosphodiesterase 7A (Mus musculus) (UniProt P70453); assay: Inhibition of PDE7A1 in mouse RAW cells assessed as increase in cAMP level at 10 to 30 uM after 60 mins by enzyme immunoassay; type: cell-based
T3 sequence (whole entry): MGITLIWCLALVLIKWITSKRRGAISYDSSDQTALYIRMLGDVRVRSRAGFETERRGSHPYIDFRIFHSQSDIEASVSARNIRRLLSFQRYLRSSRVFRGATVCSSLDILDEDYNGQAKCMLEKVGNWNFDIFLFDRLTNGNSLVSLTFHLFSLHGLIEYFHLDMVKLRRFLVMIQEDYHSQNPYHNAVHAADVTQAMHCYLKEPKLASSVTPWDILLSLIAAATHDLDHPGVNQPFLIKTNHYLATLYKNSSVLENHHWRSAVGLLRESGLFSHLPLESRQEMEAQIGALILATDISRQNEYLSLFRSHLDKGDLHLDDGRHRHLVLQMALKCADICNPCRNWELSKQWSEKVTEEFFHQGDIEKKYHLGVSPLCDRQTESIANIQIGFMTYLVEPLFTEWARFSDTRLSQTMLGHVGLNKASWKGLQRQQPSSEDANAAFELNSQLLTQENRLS
Procedure, shortened: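 RAW cells seeded at 3 × 10^4 per well and incubated overnight. Compound added for 60 min at 10 or 30 μM. Intracellular cAMP quantified by enzyme immunoassay kit.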

[16] = molecular target: 3',5'-cyclic-AMP phosphodiesterase 4D (Homo sapiens, UniProt Q08499); assay: Inhibition of human recombinant PDE4D3 using fluorescein 3',5'-cyclic phosphate after 60 mins by IMAP fluorescence polarization assay
3',5'-cyclic-AMP phosphodiesterase 4D, sequence (Q08499 whole entry): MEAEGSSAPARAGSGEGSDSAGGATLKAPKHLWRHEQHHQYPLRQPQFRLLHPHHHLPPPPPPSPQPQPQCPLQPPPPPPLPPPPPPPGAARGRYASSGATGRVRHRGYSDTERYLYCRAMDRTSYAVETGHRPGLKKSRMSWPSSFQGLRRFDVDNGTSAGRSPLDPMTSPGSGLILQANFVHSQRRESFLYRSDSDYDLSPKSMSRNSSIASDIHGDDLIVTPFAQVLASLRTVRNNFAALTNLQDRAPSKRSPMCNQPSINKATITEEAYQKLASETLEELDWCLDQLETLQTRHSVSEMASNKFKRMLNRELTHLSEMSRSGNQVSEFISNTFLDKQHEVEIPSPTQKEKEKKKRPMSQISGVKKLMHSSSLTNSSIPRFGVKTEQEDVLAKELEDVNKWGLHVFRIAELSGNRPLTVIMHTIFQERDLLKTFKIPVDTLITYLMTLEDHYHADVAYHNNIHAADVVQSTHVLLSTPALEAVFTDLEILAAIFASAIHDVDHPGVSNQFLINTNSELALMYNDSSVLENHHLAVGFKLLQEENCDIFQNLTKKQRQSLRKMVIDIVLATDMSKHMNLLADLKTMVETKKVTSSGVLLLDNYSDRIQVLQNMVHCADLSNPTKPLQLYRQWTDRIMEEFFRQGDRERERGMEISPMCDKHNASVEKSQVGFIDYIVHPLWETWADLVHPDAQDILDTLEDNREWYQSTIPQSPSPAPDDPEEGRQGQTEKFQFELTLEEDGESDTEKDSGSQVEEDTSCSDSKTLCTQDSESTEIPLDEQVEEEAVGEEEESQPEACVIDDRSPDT
Procedure, shortened: (§4)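 IMAP fluorescence polarization assay. Human recombinant PDE4B2 or PDE4D3 (0.05 U) incubated with 1 nM fluorescein adenosine 3′,5′-cyclic phosphate for 60 min at ambient temperature. Stopped with IMAP binding reagent and left 1 h before reading FP. IC50 from a sigmoidal dose−response fit.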

[17] = molecular target: 3',5'-cyclic-AMP phosphodiesterase 4B (Homo sapiens, UniProt Q07343); assay: Inhibition of human recombinant PDE4B2 using fluorescein 3',5'-cyclic phosphate after 60 mins by IMAP fluorescence polarization assay; procedure, shortened: as §4
3',5'-cyclic-AMP phosphodiesterase 4B, sequence (Q07343 whole entry): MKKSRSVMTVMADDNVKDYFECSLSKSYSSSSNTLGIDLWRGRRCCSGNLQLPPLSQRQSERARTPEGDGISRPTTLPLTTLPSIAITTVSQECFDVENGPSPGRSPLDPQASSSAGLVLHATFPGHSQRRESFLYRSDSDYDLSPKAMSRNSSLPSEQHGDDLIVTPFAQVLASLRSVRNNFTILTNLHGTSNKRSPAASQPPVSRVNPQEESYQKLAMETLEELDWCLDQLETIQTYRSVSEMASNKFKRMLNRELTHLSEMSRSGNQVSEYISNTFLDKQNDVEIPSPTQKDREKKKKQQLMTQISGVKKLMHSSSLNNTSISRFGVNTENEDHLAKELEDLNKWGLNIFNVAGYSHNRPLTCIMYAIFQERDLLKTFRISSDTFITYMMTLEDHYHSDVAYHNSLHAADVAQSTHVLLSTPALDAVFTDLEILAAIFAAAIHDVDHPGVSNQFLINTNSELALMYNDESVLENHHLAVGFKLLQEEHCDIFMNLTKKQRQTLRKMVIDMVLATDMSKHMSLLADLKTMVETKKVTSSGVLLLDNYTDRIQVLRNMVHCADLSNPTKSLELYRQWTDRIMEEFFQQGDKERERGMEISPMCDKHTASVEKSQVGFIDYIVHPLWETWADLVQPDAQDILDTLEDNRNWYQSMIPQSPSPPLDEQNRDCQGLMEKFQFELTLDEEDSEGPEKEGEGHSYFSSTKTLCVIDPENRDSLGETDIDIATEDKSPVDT

Mus musculus [18] = assay: Antiinflammatory activity in C57BL/6J mouse MOG(35 to 55)-induced experimental autoimmune encephalomyelitis model assessed as inhibition of clinical symptoms at 10 mg/kg, ip dosed daily for 26 days starting at day 5 after disease onset measured on day 42 post-immunization; type: functional, organism-based; set-up: dose 10 mg/kg
[19] = Permeability across after 2 hrs 30 mins by pig brain lipid membrane based PAMPA-BBB assay; type: ADME; conditions: read-out: permeability
Procedure, shortened: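 PAMPA-BBB assay. Donor wells coated with porcine polar brain lipid in dodecane (20 mg/mL). Compound dissolved in EtOH/PBS pH 7.4; acceptor holds PBS/EtOH 70/30. Sandwich left 2 h 30 min at 25 °C. Concentrations read by UV at 3−5 wavelengths, in three wells and two independent runs. Ten reference drugs included for validation.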

Homo sapiens [20] = organism: Homo sapiens; assay: Selectivity index, ratio of IC50 for human recombinant PDE3A to IC50 for human recombinant PDE7A1
[21] = molecular target: T2, High affinity 3',5'-cyclic-AMP phosphodiesterase 7A; assay: Competitive inhibition of human recombinant PDE7A1 using 5 nM to 2 uM cAMP as substrate by Lineweaver-Burk plot analysis
Procedure, shortened: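 PDE7A1 scintillation proximity assay with unlabeled cAMP varied from 5 nM to 2 μM, against fixed [3H]cAMP tracer. Two inhibitor concentrations tested, with AMP formation measured. Data analysed by Lineweaver−Burk plots. Triplicate measurements, mean ± SEM.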

Mus musculus [22] = assay: Toxicity in C57BL/6J mouse MOG(35 to 55)-induced experimental autoimmune encephalomyelitis model assessed as decrease in body weight at 10 mg/kg, ip dosed daily for 26 days starting at day 5 after disease onset measured on day 42 post-immunization; type: organism-based; set-up: dose 10 mg/kg, route intraperitoneal; conditions: in vivo, 624 h

**Q.** Which results are given for `COc1cc(COC(=O)c2ccc(-c3ccc([N+](=O)[O-])cc3)o2)cc(OC)c1OC`?
**A.** Activity [1]: Non-toxic; inhibition [2]: 57.1%; Activity [3]: Non-toxic; inhibition [4]: 48%; Activity (Astrocyte [5]): Active; IC50 [6]: 3.4 µM; IC50 [7]: 14.1 µM; Ratio IC50 (Homo sapiens [8]): 4.15; Activity (Microglia [9]): Active

**Q.** For `COc1ccc(C2CNC(=O)C2)cc1OC1CCCC1` (stereo not given), which Activity (Astrocyte [10]) is on record?
**A.** The Activity was “Active”.

**Q.** And the Activity (Microglia [11])?
**A.** The Activity was “Active”.

**Q.** For `COc1cc(CNC(=O)c2ccc(-c3cccc(C(F)(F)F)c3)o2)cc(OC)c1OC`, which inhibition [4] is on record?
**A.** Its inhibition is 23.5%.

**Q.** Which inhibition [4] does the source give for `CCOc1cc(C(=O)OCc2ccc(-c3ccc([N+](=O)[O-])cc3)o2)cc(OCC)c1OCC` here?
**A.** The inhibition was 39.9%.

**Q.** Which inhibition [4] does the source give for `CCOc1cc(COC(=O)c2ccc(-c3ccc(C)cc3)o2)cc(OCC)c1OCC` here?
**A.** Its inhibition is 28%.

**Q.** For `CCOc1cc(C(=O)OCc2ccc(-c3ccc([N+](=O)[O-])cc3C)o2)cc(OCC)c1OCC`, which inhibition [4] is on record?
**A.** The inhibition was 29%.

**Q.** And the IC50 [12]?
**A.** Its IC50 is 0.58 µM.

**Q.** With `COc1cc(COC(=O)c2ccc(C)o2)cc(OC)c1OC` as the compound, how does the inhibition [4] read?
**A.** Its inhibition is -9.9%.

**Q.** Which inhibition [4] does the source give for `COc1cc(COC(=O)c2ccc(-c3ccc(C)cc3)o2)cc(OC)c1OC` here?
**A.** Its inhibition is 30.7%.

**Q.** Which inhibition [4] does the source give for `CCOc1cc(C(=O)OCc2ccc(-c3ccc(Cl)cc3Cl)o2)cc(OCC)c1OCC` here?
**A.** Its inhibition is 3.7%.

**Q.** For `COc1cc(COC(=O)c2ccc(-c3ccccc3)o2)cc(OC)c1OC`, which Activity (Mus musculus [13]) is on record?
**A.** Its Activity is “Active”.

**Q.** What about the Activity [1] of the same compound?
**A.** Its Activity is “Non-toxic”.

**Q.** And the inhibition [2]?
**A.** Its inhibition is 46.1%.

**Q.** What about the inhibition [14] of the same compound?
**A.** The inhibition was 23.2%.

**Q.** And the inhibition [15]?
**A.** Its inhibition is “Active”.

**Q.** What about the IC50 [16] of the same compound?
**A.** The IC50 was 66.3 µM.

**Q.** What about the Activity [3] of the same compound?
**A.** Its Activity is “Non-toxic”.

**Q.** And the IC50 [17]?
**A.** The IC50 was 12.4 µM.

**Q.** What about the inhibition [4] of the same compound?
**A.** The inhibition was 57.9%.

**Q.** And the Activity (Mus musculus [18])?
**A.** The Activity was “inactive”.

**Q.** And the Papp at 2.5 h [19]?
**A.** The Papp at 2.5 h was 8.1 ×10⁻⁶ cm/s.

**Q.** What about the Ratio IC50 (Homo sapiens [20]) of the same compound?
**A.** The Ratio IC50 was 10.

**Q.** And the Activity (Astrocyte [5])?
**A.** Its Activity is “Active”.

**Q.** What about the IC50 [6] of the same compound?
**A.** The IC50 was 54.6 µM.

**Q.** And the IC50 [7]?
**A.** Its IC50 is 5.17 µM.

**Q.** And the Ratio IC50 (Homo sapiens [8])?
**A.** The Ratio IC50 was 0.09.

**Q.** What about the Ki [21] of the same compound?
**A.** Its Ki is 5.91 µM.

**Q.** And the Activity (Microglia [9])?
**A.** The Activity was “Active”.

**Q.** And the Activity (Mus musculus [22])?
**A.** The Activity was “Toxic”.

**Q.** For `COc1cc(COC(=O)c2ccc(-c3cccc(C(F)(F)F)c3)o2)cc(OC)c1OC`, which inhibition [4] is on record?
**A.** The inhibition was 14%.

**Q.** For `CCOc1cc(COC(=O)c2ccc(-c3ccc([N+](=O)[O-])cc3)o2)cc(OCC)c1OCC`, which inhibition [4] is on record?
**A.** Its inhibition is 29.2%.

**Q.** For `COc1cc(COC(=O)c2ccco2)cc(OC)c1OC`, which inhibition [4] is on record?
**A.** Its inhibition is 10%.

**Q.** With `CCOc1cc(COC(=O)c2ccc(-c3ccc(Cl)cc3Cl)o2)cc(OCC)c1OCC` as the compound, how does the inhibition [4] read?
**A.** The inhibition was 31.1%.

**Q.** Which inhibition [4] does the source give for `COc1ccc(COC(=O)c2ccc(-c3ccc(Cl)cc3[N+](=O)[O-])o2)cc1` here?
**A.** Its inhibition is 41.6%.

**Q.** What does the source list for `COc1cc(COC(=O)c2ccc(-c3ccc(Cl)cc3[N+](=O)[O-])o2)cc(OC)c1OC`?
**A.** Activity [1]: Non-toxic; inhibition [2]: 11%; Activity [3]: Non-toxic; inhibition [4]: 49.1%; Activity (Astrocyte [5]): Active; IC50 [7]: 7.31 µM; Activity (Microglia [9]): Active

Reference: ChEMBL document CHEMBL2040739, “Effect of phosphodiesterase 7 (PDE7) inhibitors in experimental autoimmune encephalomyelitis mice. Discovery of a new chemically diverse family of compounds” (J Med Chem, 2012)
